# According to PMC11005929 (Diabetes, Metabolic Syndrome and Obesity, 2024):
# How the values were obtained:
# db/db mice = test: Glucose-lowering effect of repeated administration in db/db mice; assay type: in vivo, mouse
# [1] = test system: non-diabetic participants; settings: 2-year treatment, SCALE trials; cited from earlier work
# DIO mice = test: Repeated administration in diet-induced obesity; assay type: in vivo, mouse; settings: s.c. once daily (DR10627 3, 10, 30 nmol/kg; liraglutide 80 nmol/kg)
# In short: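 Male C57BL/6 mice, 7 weeks old, kept 11 weeks on a 60% kcal fat diet; those at 42.2–48.7 g were randomised (n=10/group). Standard-diet mice served as normal controls. Dosed s.c. once daily at 5 mL/kg for 57 days. Body weight and food intake were recorded after dosing, and weight change and cumulative intake were calculated. Mean ± SD.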
# [2] = Phase 3 trial; cited from earlier work
Compound,"blood glucose level before administration on D28 (db/db mice; 50 nmol/kg s.c. once daily, n=10, mean ± SD, vehicle 33.6 ± 6.4)","blood glucose levels after treatment on D1 (db/db mice; first s.c. dose (DR10627 2, 6, 18 nmol/kg; liraglutide 50 nmol/kg))",weight loss [1],body weight from D5 to D57 compared to the vehicle (DIO mice),rate of antitaspoglutide antibodies detection [2]
CCCCCCCCCCCCCCCC(=O)N[C@@H](CCC(=O)NCCCC[C@H](NC(=O)[C@H](C)NC(=O)[C@H](C)NC(=O)[C@H](CCC(N)=O)NC(=O)CNC(=O)[C@H](CCC(=O)O)NC(=O)[C@H](CC(C)C)NC(=O)[C@H](Cc1ccc(O)cc1)NC(=O)[C@H](CO)NC(=O)[C@H](CO)NC(=O)[C@@H](NC(=O)[C@H](CC(=O)O)NC(=O)[C@H](CO)NC(=O)[C@@H](NC(=O)[C@H](Cc1ccccc1)NC(=O)[C@@H](NC(=O)CNC(=O)[C@H](CCC(=O)O)NC(=O)[C@H](C)NC(=O)[C@@H](N)Cc1c[nH]cn1)[C@@H](C)O)[C@@H](C)O)C(C)C)C(=O)N[C@@H](CCC(=O)O)C(=O)N[C@@H](Cc1ccccc1)C(=O)N[C@H](C(=O)N[C@@H](C)C(=O)N[C@@H](Cc1c[nH]c2ccccc12)C(=O)N[C@@H](CC(C)C)C(=O)N[C@H](C(=O)N[C@@H](CCCNC(=N)N)C(=O)NCC(=O)N[C@@H](CCCNC(=N)N)C(=O)NCC(=O)O)C(C)C)[C@@H](C)CC)C(=O)O [liraglutide],27.0 ± 3.9 mM,decreased significantly,5–10%,significantly reduced,–
taspoglutide,–,–,–,–,49%
